Assay results from ChEMBL document CHEMBL1145212, “Fluorinated diaryl sulfides as serotonin transporter ligands: synthesis, structure-activity relationship study, and in vivo evaluation of fluorine-18-labeled compounds as PET imaging agents” (J Med Chem, 2005).

Legend:
Format in all cases: cell-based
[1] = biological target: Sodium-dependent dopamine transporter (Homo sapiens, UniProt Q01959); test: In vitro displacement of [3H]GBR-12935 from human dopamine transporter expressed in HEK293 cells
Sodium-dependent dopamine transporter, sequence (Q01959 whole entry): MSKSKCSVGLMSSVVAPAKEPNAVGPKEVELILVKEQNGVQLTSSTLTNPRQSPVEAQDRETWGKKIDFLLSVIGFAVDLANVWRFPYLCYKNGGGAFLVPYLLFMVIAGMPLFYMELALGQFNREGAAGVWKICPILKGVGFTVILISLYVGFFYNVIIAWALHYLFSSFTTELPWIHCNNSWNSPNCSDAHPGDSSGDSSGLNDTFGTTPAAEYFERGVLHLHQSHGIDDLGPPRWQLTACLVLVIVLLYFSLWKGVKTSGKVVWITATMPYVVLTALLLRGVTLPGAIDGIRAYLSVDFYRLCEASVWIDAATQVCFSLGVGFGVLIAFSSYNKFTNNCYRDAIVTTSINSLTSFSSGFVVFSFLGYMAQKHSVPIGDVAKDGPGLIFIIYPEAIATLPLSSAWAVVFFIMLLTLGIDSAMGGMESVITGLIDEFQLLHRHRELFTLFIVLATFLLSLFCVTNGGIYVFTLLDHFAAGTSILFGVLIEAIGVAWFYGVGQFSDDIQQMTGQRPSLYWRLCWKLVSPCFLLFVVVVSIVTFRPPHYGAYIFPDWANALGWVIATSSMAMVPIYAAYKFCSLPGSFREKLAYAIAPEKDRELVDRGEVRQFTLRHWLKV
Summary of the method: (§1)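 Competitive binding using cloned human transporters expressed in HEK-293 cells. NET was labelled with [³H]nisoxetine and DAT with [³H]GBR12935, following a previously published procedure.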

[2] = biological target: Sodium-dependent serotonin transporter (Homo sapiens, UniProt P31645); test: In vitro displacement of [3H]paroxetine from human serotonin transporter expressed in HEK293 cells
Sodium-dependent serotonin transporter, sequence (P31645 whole entry): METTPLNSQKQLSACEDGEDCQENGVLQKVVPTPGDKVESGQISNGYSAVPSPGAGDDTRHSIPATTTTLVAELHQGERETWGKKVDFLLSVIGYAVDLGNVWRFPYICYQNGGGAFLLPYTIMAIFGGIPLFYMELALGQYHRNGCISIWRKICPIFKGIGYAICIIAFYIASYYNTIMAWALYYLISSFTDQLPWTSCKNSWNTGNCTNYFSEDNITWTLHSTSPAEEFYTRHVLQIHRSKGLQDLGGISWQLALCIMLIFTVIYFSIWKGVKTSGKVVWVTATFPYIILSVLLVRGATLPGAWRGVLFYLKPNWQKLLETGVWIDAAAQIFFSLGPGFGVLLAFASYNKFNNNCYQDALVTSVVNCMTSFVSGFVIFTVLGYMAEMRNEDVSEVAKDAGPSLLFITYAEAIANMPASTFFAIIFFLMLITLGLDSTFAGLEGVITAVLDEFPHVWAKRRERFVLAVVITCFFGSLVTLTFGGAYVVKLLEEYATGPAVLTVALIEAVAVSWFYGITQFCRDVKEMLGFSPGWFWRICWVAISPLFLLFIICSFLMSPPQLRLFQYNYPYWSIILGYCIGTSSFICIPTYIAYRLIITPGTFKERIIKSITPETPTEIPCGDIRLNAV

[3] = biological target: Sodium-dependent noradrenaline transporter (Homo sapiens, UniProt P23975); test: In vitro displacement of [3H]nisoxetine from human norepinephrine transporter expressed in HEK293 cells; summary of the method: as §1
Sodium-dependent noradrenaline transporter, sequence (P23975 whole entry): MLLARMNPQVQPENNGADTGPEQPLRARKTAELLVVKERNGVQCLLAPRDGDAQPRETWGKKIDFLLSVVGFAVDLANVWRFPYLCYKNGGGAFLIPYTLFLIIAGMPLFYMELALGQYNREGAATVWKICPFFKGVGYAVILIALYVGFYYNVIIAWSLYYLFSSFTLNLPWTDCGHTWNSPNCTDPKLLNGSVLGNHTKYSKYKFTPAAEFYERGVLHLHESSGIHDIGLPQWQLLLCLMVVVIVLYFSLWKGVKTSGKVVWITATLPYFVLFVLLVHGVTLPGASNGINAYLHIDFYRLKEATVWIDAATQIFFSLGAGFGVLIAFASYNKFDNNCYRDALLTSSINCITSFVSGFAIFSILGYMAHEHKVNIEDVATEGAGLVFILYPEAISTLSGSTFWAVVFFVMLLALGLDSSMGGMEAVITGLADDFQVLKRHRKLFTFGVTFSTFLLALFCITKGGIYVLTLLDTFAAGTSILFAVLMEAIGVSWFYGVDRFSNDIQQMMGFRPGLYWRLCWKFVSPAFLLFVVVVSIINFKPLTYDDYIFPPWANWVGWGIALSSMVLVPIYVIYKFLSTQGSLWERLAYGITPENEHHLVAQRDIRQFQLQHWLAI

Ki [1] [µM]	Ki [2] [µM]	Ki [3] [µM]	Compound
5.3	0.03	4.44	Cc1ccc(Sc2ccccc2CN)c(N)c1
	0.00107		CN(C)Cc1ccccc1Sc1ccc(I)cc1N
2.12		7.55	CCNCc1ccccc1Sc1ccc(C)cc1N
	0.00119		Cc1ccc(Sc2ccccc2CN(C)C)c(N)c1
> 10	0.518	4.33	Cc1ccc(Sc2ccccc2CNCCCF)c(N)c1
2.91		3.82	C=CCNCc1ccccc1Sc1ccc(C)cc1N
> 10	0.179	7.04	Cc1cc(N)c(Sc2ccccc2CN(C)C)cc1F
	0.00112		CN(C)Cc1ccccc1Sc1ccc(C#N)cc1N [DASB]
3.55		> 10	CCCNCc1ccccc1Sc1ccc(C)cc1N
3.61	0.0008	0.787	CN(C)Cc1ccccc1Sc1ccc(CO)cc1N

Compound	Ki [1] [µM]	Ki [2] [µM]	Ki [3] [µM]
Cc1ccc(Sc2ccccc2CNCCF)c(N)c1	4.43	0.0713	3.91
